Results on eleven compounds are retold here after ChEMBL document CHEMBL1128440 (J Med Chem, 1995).

Data set [1] deals with T1, Progesterone receptor (Homo sapiens) (UniProt P06401).
T1 sequence (whole entry): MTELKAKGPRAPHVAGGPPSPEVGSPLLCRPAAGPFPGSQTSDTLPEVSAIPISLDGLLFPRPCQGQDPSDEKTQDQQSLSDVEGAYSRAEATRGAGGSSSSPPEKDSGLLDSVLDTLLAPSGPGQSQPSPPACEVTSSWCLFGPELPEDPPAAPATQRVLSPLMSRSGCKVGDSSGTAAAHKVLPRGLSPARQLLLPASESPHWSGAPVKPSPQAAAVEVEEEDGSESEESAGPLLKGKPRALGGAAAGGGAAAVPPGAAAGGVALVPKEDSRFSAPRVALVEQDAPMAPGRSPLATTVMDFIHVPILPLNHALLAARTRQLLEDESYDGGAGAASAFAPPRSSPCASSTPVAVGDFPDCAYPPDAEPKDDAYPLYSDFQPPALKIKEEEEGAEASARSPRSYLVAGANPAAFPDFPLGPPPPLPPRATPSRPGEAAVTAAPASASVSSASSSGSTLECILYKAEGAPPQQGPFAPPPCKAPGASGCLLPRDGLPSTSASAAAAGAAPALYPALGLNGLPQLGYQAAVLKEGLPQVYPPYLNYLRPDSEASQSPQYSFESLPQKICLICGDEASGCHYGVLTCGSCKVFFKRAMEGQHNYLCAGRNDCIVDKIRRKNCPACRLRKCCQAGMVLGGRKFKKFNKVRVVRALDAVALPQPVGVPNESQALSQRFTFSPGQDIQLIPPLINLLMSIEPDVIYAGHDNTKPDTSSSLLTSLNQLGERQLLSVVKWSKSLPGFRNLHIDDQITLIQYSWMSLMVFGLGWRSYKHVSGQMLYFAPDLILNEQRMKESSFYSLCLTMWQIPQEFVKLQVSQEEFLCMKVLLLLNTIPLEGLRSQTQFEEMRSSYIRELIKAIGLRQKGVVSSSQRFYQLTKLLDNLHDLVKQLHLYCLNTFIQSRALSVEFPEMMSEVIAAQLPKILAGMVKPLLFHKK
The experiment in a line: Nonspecific binding affinity against progesterone receptor was estimated relative to compound R5020.

In data set [2] the target is T1, Progesterone receptor (Homo sapiens). The data set is described as follows: Relative binding affinity against progesterone receptor at 0 degree Celsius determined in a competitive radiometric binding assay (R5020=100%). The essentials:
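Competitive radiometric binding at 0 °C against tritium-labeled R5020 as the standard (RBA = 100). Values are the average of two experiments.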

The target is the same in data set [3]. The experiment in a line: Binding selectivity index as the ratio of RBA value to that of NSB value. In outline: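 BSI calculated as the ratio of RBA to NSB.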
Data set [4] can be described thus: Partition coefficient (logP). The format is physicochemical. The settings on record: octanol/water. In outline:
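log P(o/w) (octanol/water) estimated by a reversed-phase HPLC method.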

For data set [5], the species on record is Rattus norvegicus. The data set is described as follows: Tissue biodistribution into estrogen-primed immature female rat brain at 1 hr time interval. It is filed as ADME, organism-based. To be noted: in vivo. The essentials: (§1)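 Immature female Sprague-Dawley rats (25 days old, ≈50 g, five per time point) primed with estradiol, 5 μg sc daily for 2 days in 50% ethanol/sunflower seed oil, used 24 h after the last injection. The 18F-labeled ligand was given iv by tail vein in 10% ethanol/saline. Decapitated at 1 or 3 h; blood and organs weighed and gamma-counted. Reported as %ID/g ± SD, n = 5.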

For data set [6], the species on record is Rattus norvegicus. The data set is described as follows: Tissue biodistribution into estrogen-primed immature female rat blood at 1 hr time interval. It is filed as ADME, organism-based. The settings on record: in vivo. The essentials: as §1
The species named for data set [7] is Rattus norvegicus. The data set is described as follows: Tissue biodistribution into estrogen-primed immature female rat uterus at 1 hr time interval. It is filed as ADME, organism-based. The settings on record: in vivo. In outline:
as §1

For data set [8], the species on record is Rattus norvegicus. The data set is described as follows: Tissue biodistribution into estrogen-primed immature female rat ovaries at 1 hr time interval. The format is ADME, organism-based, Female gonad. To be noted: in vivo. In outline: as §1
For data set [9], the species on record is Rattus norvegicus. The data set is described as follows: Tissue biodistribution into estrogen-primed immature female rat muscle at 1 hr time interval. To be noted: in vivo. It is filed as ADME, organism-based. In outline:
as §1

For data set [10], the species on record is Rattus norvegicus. The data set is described as follows: Tissue biodistribution into estrogen-primed immature female rat lung at 1 hr time interval. The format is ADME, organism-based. To be noted: in vivo. The essentials:
as §1

The species entered for data set [11] is Rattus norvegicus. The data set is described as follows: Tissue biodistribution into estrogen-primed immature female rat kidney at 1 hr time interval. The format is ADME, organism-based. The settings on record: in vivo. In outline: as §1
For data set [12], the species on record is Rattus norvegicus. The data set is described as follows: Tissue biodistribution into estrogen-primed immature female rat uterus/blood at 1 hr time interval. To be noted: in vivo. The format is ADME, organism-based. In outline: as §1
The species named for data set [13] is Rattus norvegicus. The data set is described as follows: Tissue biodistribution into estrogen-primed immature female rat liver at 1 hr time interval. It is filed as ADME, organism-based. The settings on record: in vivo. The essentials: as §1
Data set [14] is filed under the species Rattus norvegicus. The data set is described as follows: Tissue biodistribution into estrogen-primed immature female rat bone at 1 hr time interval. The format is ADME, organism-based, Bone element. To be noted: in vivo. The essentials: as §1
For data set [15], the species on record is Rattus norvegicus. The experiment in a line: Tissue biodistribution into estrogen-primed immature female rat uterus/muscle at 1 hr time interval. The format is ADME, organism-based. The settings on record: in vivo.
The species entered for data set [16] is Rattus norvegicus. The experiment in a line: Tissue biodistribution into estrogen-primed immature female rat fat at 1 hr time interval. The settings on record: in vivo. It is filed as ADME, organism-based, Adipose tissue. In outline: as §1

Several values for one entry are separate records, joined by “and”; a condition that tells them apart may be missing. Equal entries are not always repeated.

Usually logP stands for a log measure of how a compound divides between an organic and an aqueous phase.

For `CC(=O)[C@H]1CC[C@H]2[C@@H]3CCC4=CC(=O)CC[C@]4(C)[C@H]3CC[C@]12C`, the NSB in data set [1] is 0.83. In [2], this compound registered an RBA of 13. Also, in [3], the BSI came to 16.
In the same order, the values of `CC[C@@H]1C[C@H]2[C@@H]3CCC4=CC(=O)CC[C@@H]4[C@H]3CC[C@]2(C)[C@H]1C(=O)CO` are 0.97, 200 and 206.
In the same order, the values of `CCC(=O)[C@@]1(C)CC[C@H]2[C@@H]3CCC4=CC(=O)CCC4=C3CC[C@@]21C` are 1, 100 and 100.
On to `CC(=O)[C@@]12OC(c3ccco3)O[C@@H]1CC1C3CCC4=CC(=O)CC[C@]4(C)C3CC[C@@]12C` (stereo partly specified), for which, in data set [1], the NSB was 1.69 and 2.08. For the same compound, the logP in [4] was found to be 4.76; in data set [4] (read-out: logP) it was 4.56.
Regarding `CC1(c2ccco2)O[C@@H]2CC3C4CCC5=CC(=O)CC[C@@H]5C4CC[C@]3(C)[C@]2(C(=O)CO)O1` (stereo partly specified), the NSB in data set [1] was 1.2 and 0.86. Also, the logP was 3.9 in data set [4] and 4.23 in data set [4] (read-out: logP).
With `C[C@@]1(c2ccc(F)cc2)O[C@@H]2CC3C4CCC5=CC(=O)CC[C@@H]5C4CC[C@]3(C)[C@]2(C(=O)CO)O1` (stereo partly specified), the NSB in data set [1] was 2.45. Further, the Injected dose/g in data set [5] was 0.34%; in [6] it was 0.26%; in data set [7] it was 3.65%; in [8] it was 2.8%; in data set [9] it was 0.44%; in [10] it was 0.6%. The Injected dose/g in data set [11] came out at 1.42%; in data set [13], 4.25%; in data set [14], 0.62%; in [16], 3.53%. This compound came in with an RBA in [2] of 240. Moreover, the BSI in data set [3] stood at 98. Besides, the “Uterus to blood concentration ratio” value in data set [12] is on record as 14%. For the same compound, the “Uterus to muscle uptake ratio” value in [15] amounted to 8.2%.
On to `CC(=O)[C@@]12OC(C)(c3ccco3)O[C@@H]1CC1C3CCC4=CC(=O)CC[C@]4(C)C3CC[C@@]12C` (stereo partly specified), for which the NSB in [1] is 2.08 and 2.74. The lipophilicity (logP) amounted to 5.03 in [4] and 4.76 in data set [4] (read-out: logP). For the same compound, the BSI in [3] was 2 and < 1.
As for `CC1(c2ccc(F)cc2)O[C@@H]2CC3C4CCC5=CC(=O)CC[C@@H]5C4CC[C@]3(C)[C@]2(C(=O)CF)O1` (stereo partly specified), the NSB in data set [1] is 4.36. In [4] (read-out: logP), the logP was found to be 5.48. The compound further came in with an RBA in [2] of 282. In data set [3], the BSI stood at 65.
As for `CC[C@@H]1C[C@H]2[C@@H]3CCC4=CC(=O)CC[C@@H]4[C@H]3CC[C@]2(C)[C@H]1C(=O)CF`, the NSB in data set [1] is 1.87. Moreover, the Injected dose/g in data set [5] is 0.63%; in data set [6], 0.25%; in data set [7] it was 6.43%; in data set [8], 2.86%; in data set [9] it was 0.42%; in data set [10] it was 0.47%. Also, the Injected dose/g in data set [11] is on record as 1.05%; in [13], 3.34%; in data set [14], 3.18%; in data set [16], 3.56%. Besides, the RBA in [2] turned out to be 700. In addition, the BSI in data set [3] turned out to be 374. The “Uterus to blood concentration ratio” value in data set [12] is listed as 26.26%. For the same compound, in data set [15], the “Uterus to muscle uptake ratio” value came to 15.98%.
For `C[C@]12CCC3C(CCC4=CC(=O)CC[C@@H]43)C1C[C@H]1OC(c3ccco3)O[C@]12C(=O)CO` (stereo partly specified), in data set [1], the NSB is 0.96 and 0.76. In addition, the logP in [4] amounted to 3.78; in data set [4] (read-out: logP), 4.01.
In the case of `CC(=O)[C@@]12O[C@](C)(c3ccc(F)cc3)O[C@@H]1CC1C3CCC4=CC(=O)CC[C@]4(C)C3CC[C@@]12C` (stereo partly specified), in data set [1], the NSB is 5.52. The Injected dose/g in data set [5] turned out to be 0.56%; in data set [6] it was 0.47%; in data set [7], 3.08%; in data set [8], 3.93%; in data set [9], 0.82%; in [10] it was 1.3%. Besides, the Injected dose/g in data set [11] came to 2.18%; in [13], 3.41%; in data set [14], 1.76%; in data set [16], 5.76%. In data set [2], this compound yielded an RBA of 53. The BSI in data set [3] came out at 10. The “Uterus to blood concentration ratio” value in [12] came to 6.59%. Moreover, in data set [15], the “Uterus to muscle uptake ratio” value worked out at 3.85%.
